Data: publication PMC9536290 (Clinical Infectious Diseases: An Official Publication of …, 2022)
Where “and” joins values, the source holds several entries; their conditions need not be identical. Equal entries are not always repeated.

Assays:
[1] = test system: HIV-1; assay: Phase IIa monotherapy study: antiviral effect; type: in vivo, HIV-1–positive, treatment-naive adults; settings: for Plasma HIV-1 RNA change from baseline to nadir, mean (SD): n = 6; for Modeled plasma HIV-1 RNA maximum change (nadir), least squares mean (90% CI): mixed-effects model
In short: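 Randomized, double-blind, placebo-controlled oral monotherapy, once daily after a moderate-fat meal (≥400 calories, ≥120 from fat) taken 30 minutes before dosing. Part 1: 10 or 200 mg for 10 days. Part 2: 40–140 mg for 7 days, then combination ART from day 8. Plasma HIV-1 RNA endpoints were maximum change and change to day 11 (part 1) or day 8 (part 2). Maximum change was fitted by a mixed-effects linear model; dose–response by an Emax model pooling both parts (ED50).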

[2] = Phase IIa monotherapy study: safety and tolerability; type: in vivo, HIV-1–positive, treatment-naive adults; settings: for Drug-related AEs: Abdominal pain / Drug-related AEs: Any event / Drug-related AEs: Chromaturia / Drug-related AEs: Diarrhea / Drug-related AEs: Epistaxis / Drug-related AEs: Fatigue / Drug-related AEs: Headache / Drug-related AEs: Maculopapular rash / Drug-related AEs: Nausea / Drug-related AEs: Pruritus / Drug-related AEs: Vomiting / Total AEs: Abdominal pain / Total AEs: Any event / Total AEs: Diarrhea / Total AEs: Headache / Total AEs: Lymphadenopathy / Total AEs: Nasopharyngitis / Total AEs: Oropharyngeal pain / Total AEs: Vomiting / Serious AEs: Anal abscess / Serious AEs: Congestive cardiomyopathy: n = 6; for Serious AEs: Anal abscess / Serious AEs: Congestive cardiomyopathy: considered not related to the study drug
In short: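 Adults were ART-naive, aged 18–65 years, with HIV-1 RNA ≥5000 copies/mL and CD4+ ≥350 cells/mm3. They received placebo or oral once-daily doses after a moderate-fat meal: 10 or 200 mg for 10 days (part 1), or 40–140 mg for 7 days (part 2). Safety was monitored through adverse events, clinical laboratory tests, electrocardiograms and vital signs.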

[3] = test system: triple-mutant polymorph (R361K/V362I/L363M); settings: cited from earlier work
[4] = 10 mg once daily, part 1 (10 days)
[5] = 40 mg once daily, part 2 (7 days)
[6] = 80 mg once daily, part 2 (7 days)
[7] = 140 mg once daily, part 2 (7 days)
[8] = 200 mg once daily, part 1 (10 days)
[9] = all doses combined, % of 34 participants

C=C(C)[C@@H]1CC[C@]2(NCCN3CCS(=O)(=O)CC3)CC[C@]3(C)[C@H](CC[C@@H]4[C@@]5(C)CC=C(C6=CC[C@@](CF)(C(=O)O)CC6)C(C)(C)[C@@H]5CC[C@]43C)[C@@H]12 [GSK’254]
Maximum change in HIV-1 RNA ([1]; 10 mg once daily, 10 days): −0.4 log10 | Plasma HIV-1 RNA change from baseline to nadir, mean (SD) [1, 4]: −0.36 (0.25) log10 copies/mL | Modeled plasma HIV-1 RNA maximum change (nadir), least squares mean (90% CI) [1, 4]: −0.34 (−.67 to −.00) log10 copies/mL | Plasma HIV-1 RNA change from baseline to primary endpoint, mean (SD) ([1]; 10 mg once daily, part 1, Day 11, n = 6): −0.22 (0.31) log10 copies/mL | Maximum change in HIV-1 RNA ([1]; 40 mg once daily, 7 days): −1.2 log10 | Plasma HIV-1 RNA change from baseline to nadir, mean (SD) [1, 5]: −1.18 (0.44) log10 copies/mL | Modeled plasma HIV-1 RNA maximum change (nadir), least squares mean (90% CI) [1, 5]: −1.05 (−1.29 to −.82) log10 copies/mL | Plasma HIV-1 RNA change from baseline to primary endpoint, mean (SD) ([1]; 40 mg once daily, part 2, Day 8, n = 6): −1.18 (0.44) log10 copies/mL | Maximum change in HIV-1 RNA ([1]; 80 mg once daily, 7 days): −1.0 log10 | Plasma HIV-1 RNA change from baseline to nadir, mean (SD) [1, 6]: −1.02 (0.33) log10 copies/mL | Modeled plasma HIV-1 RNA maximum change (nadir), least squares mean (90% CI) [1, 6]: −0.94 (−1.16 to −.72) log10 copies/mL | Plasma HIV-1 RNA change from baseline to primary endpoint, mean (SD) ([1]; 80 mg once daily, part 2, Day 8, n = 6): −1.02 (0.33) log10 copies/mL | Maximum change in HIV-1 RNA ([1]; 140 mg once daily, 7 days): −1.5 log10 | Plasma HIV-1 RNA change from baseline to nadir, mean (SD) [1, 7]: −1.49 (0.27) log10 copies/mL | Modeled plasma HIV-1 RNA maximum change (nadir), least squares mean (90% CI) [1, 7]: −1.49 (−1.70 to − 1.28) log10 copies/mL | Plasma HIV-1 RNA change from baseline to primary endpoint, mean (SD) ([1]; 140 mg once daily, part 2, Day 8, n = 6): −1.45 (0.24) log10 copies/mL | Maximum change in HIV-1 RNA ([1]; 200 mg once daily, 10 days): −2.0 log10 | Plasma HIV-1 RNA change from baseline to nadir, mean (SD) [1, 8]: −2.01 (0.33) log10 copies/mL | Modeled plasma HIV-1 RNA maximum change (nadir), least squares mean (90% CI) [1, 8]: −1.93 (−2.24 to −1.62) log10 copies/mL | Plasma HIV-1 RNA change from baseline to primary endpoint, mean (SD) ([1]; 200 mg once daily, part 1, Day 11, n = 6): −1.96 (0.34) log10 copies/mL | Maximum mean decline from baseline in HIV-1 RNA ([1]; 10-mg dose): 0.36 log10 | Participants with >1.5-log10 decline in HIV-1 RNA from baseline at Day 8 ([1]; 40-mg group (n = 6)): 1 participants | Maximum mean decline in HIV-1 RNA ([1]; 140-mg group): 1.5 log10 | Participants with >1.5-log10 decline in HIV-1 RNA from baseline at Day 8 ([1]; 140-mg group (n = 6)): 3 participants | Maximum mean decline in HIV-1 RNA ([1]; 200-mg group): 2.0 log10 | Decline from baseline in HIV-1 RNA at day 11 in all participants ([1]; 200-mg group, day 11): > 1.5 log10 | Half maximal effective dose (ED50) ([1]; Emax nonlinear model, maximum change in HIV-1 RNA to day 8 vs dose, once daily): 42.67 mg and 42.7 mg and ~ 43 mg | Decline in HIV-1 RNA ([1]; doses ≥40 mg, regardless of dosing duration): ≥ 1 log10 | Potency as an antiviral (maximum change in HIV-1 RNA) ([1]; monotherapy): 2 log10 | Median time to nadir in HIV-1 RNA ([1]; part 1 (10 days dosing)): 11.5 days | Median time to nadir in HIV-1 RNA ([1]; part 2 (7 days dosing)): 8.0 days | Drug-related AEs: Abdominal pain [2, 4]: 0 n (%) | Drug-related AEs: Any event [2, 4]: 2 (33) n (%) | Drug-related AEs: Chromaturia [2, 4]: 1 (17) n (%) | Drug-related AEs: Diarrhea [2, 4]: 1 (17) n (%) | Drug-related AEs: Epistaxis [2, 4]: 0 n (%) | Drug-related AEs: Fatigue [2, 4]: 0 n (%) | Drug-related AEs: Headache [2, 4]: 0 n (%) | Drug-related AEs: Maculopapular rash [2, 4]: 0 n (%) | Drug-related AEs: Nausea [2, 4]: 1 (17) n (%) | Drug-related AEs: Pruritus [2, 4]: 0 n (%) | Drug-related AEs: Vomiting [2, 4]: 1 (17) n (%) | Total AEs: Abdominal pain [2, 4]: 0 n (%) | Total AEs: Any event [2, 4]: 3 (50) n (%) | Total AEs: Diarrhea [2, 4]: 1 (17) n (%) | Total AEs: Headache [2, 4]: 0 n (%) | Total AEs: Lymphadenopathy [2, 4]: 1 (17) n (%) | Total AEs: Nasopharyngitis [2, 4]: 0 n (%) | Total AEs: Oropharyngeal pain [2, 4]: 0 n (%) | Total AEs: Vomiting [2, 4]: 1 (17) n (%) | Drug-related AEs: Abdominal pain [2, 5]: 0 n (%) | Drug-related AEs: Any event [2, 5]: 2 (33) n (%) | Drug-related AEs: Chromaturia [2, 5]: 0 n (%) | Drug-related AEs: Diarrhea [2, 5]: 1 (17) n (%) | Drug-related AEs: Epistaxis [2, 5]: 1 (17) n (%) | Drug-related AEs: Fatigue [2, 5]: 1 (17) n (%) | Drug-related AEs: Headache [2, 5]: 0 n (%) | Drug-related AEs: Maculopapular rash [2, 5]: 0 n (%) | Drug-related AEs: Nausea [2, 5]: 0 n (%) | Drug-related AEs: Pruritus [2, 5]: 0 n (%) | Drug-related AEs: Vomiting [2, 5]: 0 n (%) | Total AEs: Abdominal pain [2, 5]: 0 n (%) | Total AEs: Any event [2, 5]: 5 (83) n (%) | Total AEs: Diarrhea [2, 5]: 1 (17) n (%) | Total AEs: Headache [2, 5]: 1 (17) n (%) | Total AEs: Lymphadenopathy [2, 5]: 0 n (%) | Total AEs: Nasopharyngitis [2, 5]: 0 n (%) | Total AEs: Oropharyngeal pain [2, 5]: 0 n (%) | Total AEs: Vomiting [2, 5]: 0 n (%) | Drug-related AEs: Abdominal pain [2, 6]: 2 (33) n (%) | Drug-related AEs: Any event [2, 6]: 2 (33) n (%) | Drug-related AEs: Chromaturia [2, 6]: 0 n (%) | Drug-related AEs: Diarrhea [2, 6]: 0 n (%) | Drug-related AEs: Epistaxis [2, 6]: 0 n (%) | Drug-related AEs: Fatigue [2, 6]: 0 n (%) | Drug-related AEs: Headache [2, 6]: 0 n (%) | Drug-related AEs: Maculopapular rash [2, 6]: 0 n (%) | Drug-related AEs: Nausea [2, 6]: 0 n (%) | Drug-related AEs: Pruritus [2, 6]: 0 n (%) | Drug-related AEs: Vomiting [2, 6]: 0 n (%) | Total AEs: Abdominal pain [2, 6]: 2 (33) n (%) | Total AEs: Any event [2, 6]: 4 (67) n (%) | Total AEs: Diarrhea [2, 6]: 0 n (%) | Total AEs: Headache [2, 6]: 0 n (%) | Total AEs: Lymphadenopathy [2, 6]: 0 n (%) | Total AEs: Nasopharyngitis [2, 6]: 0 n (%) | Total AEs: Oropharyngeal pain [2, 6]: 0 n (%) | Total AEs: Vomiting [2, 6]: 0 n (%) | Drug-related AEs: Abdominal pain [2, 7]: 0 n (%) | Drug-related AEs: Any event [2, 7]: 1 (17) n (%) | Drug-related AEs: Chromaturia [2, 7]: 0 n (%) | Drug-related AEs: Diarrhea [2, 7]: 0 n (%) | Drug-related AEs: Epistaxis [2, 7]: 0 n (%) | Drug-related AEs: Fatigue [2, 7]: 0 n (%) | Drug-related AEs: Headache [2, 7]: 0 n (%) | Drug-related AEs: Maculopapular rash [2, 7]: 1 (17) n (%) | Drug-related AEs: Nausea [2, 7]: 0 n (%) | Drug-related AEs: Pruritus [2, 7]: 1 (17) n (%) | Drug-related AEs: Vomiting [2, 7]: 0 n (%) | Total AEs: Abdominal pain [2, 7]: 0 n (%) | Total AEs: Any event [2, 7]: 5 (83) n (%) | Total AEs: Diarrhea [2, 7]: 0 n (%) | Total AEs: Headache [2, 7]: 1 (17) n (%) | Total AEs: Lymphadenopathy [2, 7]: 0 n (%) | Total AEs: Nasopharyngitis [2, 7]: 0 n (%) | Total AEs: Oropharyngeal pain [2, 7]: 1 (17) n (%) | Total AEs: Vomiting [2, 7]: 0 n (%) | Serious AEs: Anal abscess [2, 7]: 1 (17) n (%) | Serious AEs: Congestive cardiomyopathy [2, 7]: 0 n (%) | Drug-related AEs: Abdominal pain [2, 8]: 0 n (%) | Drug-related AEs: Any event [2, 8]: 2 (33) n (%) | Drug-related AEs: Chromaturia [2, 8]: 0 n (%) | Drug-related AEs: Diarrhea [2, 8]: 1 (17) n (%) | Drug-related AEs: Epistaxis [2, 8]: 0 n (%) | Drug-related AEs: Fatigue [2, 8]: 0 n (%) | Drug-related AEs: Headache [2, 8]: 1 (17) n (%) | Drug-related AEs: Maculopapular rash [2, 8]: 0 n (%) | Drug-related AEs: Nausea [2, 8]: 0 n (%) | Drug-related AEs: Pruritus [2, 8]: 0 n (%) | Drug-related AEs: Vomiting [2, 8]: 1 (17) n (%) | Total AEs: Abdominal pain [2, 8]: 0 n (%) | Total AEs: Any event [2, 8]: 5 (83) n (%) | Total AEs: Diarrhea [2, 8]: 1 (17) n (%) | Total AEs: Headache [2, 8]: 2 (33) n (%) | Total AEs: Lymphadenopathy [2, 8]: 1 (17) n (%) | Total AEs: Nasopharyngitis [2, 8]: 2 (33) n (%) | Total AEs: Oropharyngeal pain [2, 8]: 2 (33) n (%) | Total AEs: Vomiting [2, 8]: 1 (17) n (%) | Serious AEs: Anal abscess [2, 8]: 0 n (%) | Serious AEs: Congestive cardiomyopathy [2, 8]: 0 n (%) | Trends in laboratory values, electrocardiograms, or vital signs ([2]; across treatment groups in parts 1 or 2): No clinically significant trends | AEs leading to treatment discontinuation ([2]; all doses): No AEs led to treatment discontinuation | Deaths ([2]; all doses): no deaths were reported | Number of drug-related AEs overall ([2]; all doses combined): Fourteen | Participants reporting abdominal pain overall ([2]; all doses combined): 2 n | Participants reporting diarrhea overall ([2]; all doses combined): 3 n | Participants reporting headache overall ([2]; all doses combined): 4 n | Participants reporting oropharyngeal pain overall ([2]; all doses combined): 3 n | Participants reporting vomiting overall ([2]; all doses combined): 2 n | Participants reporting drug-related AEs overall [2, 9]: 9 (26%) n (%) | Participants with gastrointestinal AEs overall [2, 9]: 7 (21%) n (%) | Participants reporting AEs overall ([2]; all doses, % of 34 participants incl. placebo (n = 4), all had received GSK’254): 22 (65%) n (%) | Intensity of AEs and SAEs ([2]; all doses, except 1 participant with 2 grade 3 non-drug-related AEs): mild-to-moderate | EC90 ([3]; read-out: 3× protein-binding adjusted 90% effective concentration (3× PBA EC90)): 150 nM | EC50 ([3]; read-out: Half maximal effective concentration (EC50)): 3 nM | 3× protein-binding adjusted 90% effective concentration (3× PBA EC90) ([3]; target trough concentration): 0.11 µg/mL
